Published values of several laboratories.
Compare with care: the assays were run in different laboratories. pIC50: −log10 of the molar value.
Cell line: MCF7
Read-out: cell growth or viability

For `COc1cc2c3c(n(CCCNC(C)C)c(=O)c2cc1OC)-c1nc2c(cc1C3=O)OCO2`, the pIC50 was 6.50 (72 h).
The pIC50 of `Cc1nc(Nc2ccc3c(c2)/C(=C/c2ccccc2C)C(=O)N3)c2ccccc2n1` is reported as less than 4.30 (MTT).
With `COc1ccc(-c2cc(-c3ccccc3Cl)c3c(=O)[nH]c(=O)[nH]c3n2)cc1` the pIC50 was 4.76 (MTT; 48 h).
`Cc1nc(Nc2ccc3c(c2)/C(=C/c2ccccc2)C(=O)N3C)c2ccccc2n1` has a pIC50 of 4.54 (MTT).
The pIC50 of `Cc1ccccc1NC(=O)C=Cc1ccc(O)c(O)c1` is reported as 4.35 (MTT).
The pIC50 of `CC(C)CS(=O)(=O)NCc1cccc(-c2ccc3c(NC(=O)CC4CC4)n[nH]c3c2)c1` is reported as 4.38 (ATP luminescence; 48 h).
With `CCNCCCn1c2c(c3cc(OC)c(OC)cc3c1=O)C(=O)c1cc3c(nc1-2)OCO3` the pIC50 was 6.58 (72 h).
With `COc1cc2ncnc(Nc3ccc4c(c3)/C(=C/c3ccccc3)C(=O)N4C)c2cc1OC` the pIC50 was 5.11 (MTT).
For `CC1CCC(C(C)C)C(OC(=O)C=Cc2ccc(O)c(O)c2)C1` (centres unmarked), the pIC50 was 4.54 (MTT).
For `COc1ccc(-c2cc(-c3ccccc3Cl)c3c(=O)n(C)c(=O)n(C)c3n2)cc1`, the pIC50 was 4.67 (MTT; 48 h).
`Cc1nc(NC(=O)N2CCC[C@H]2C(N)=O)sc1-c1ccnc(C(C)(C)C(F)(F)F)c1` gave a pIC50 of 5.72 (MTT).
With `O=c1nc(-c2ccc(Nc3nnc(-c4ccc(Cl)cc4)c4ccccc34)cc2)cc(-c2ccccc2)[nH]1` the pIC50 was 6.80 (MTT; 72 h).
The pIC50 of `COc1ccc(-c2cc(-c3c(OC)cccc3OC)c3c(=O)n(C)c(=O)n(C)c3n2)cc1` is reported as 4.95 (MTT; 48 h).
`COc1cc2ncnc(N(C)c3ccc4c(c3)/C(=C/c3ccccc3)C(=O)N4C)c2cc1OC` (mixture of isomers) has a pIC50 of 5.03 (MTT).
The pIC50 of `COc1ccc(-c2cc(-c3ccc(OC)cc3)c3c(=O)[nH]c(=O)[nH]c3n2)cc1` is reported as 5.08 (MTT; 48 h).
The pIC50 of `Cc1nc(Nc2ccc3c(c2)/C(=C/c2ccccc2Cl)C(=O)N3)c2ccccc2n1` is reported as 5.19 (MTT).
The pIC50 of `Cc1nc2ccc(CN(C)c3ccc(C(=O)N[C@@H](CCC(=O)O)C(=O)O)s3)cc2c(=O)[nH]1` is reported as 5.70 (MTT; 48 h).
The pIC50 of `Nc1ccccc1OC(=O)C=Cc1ccc(O)c(O)c1` is reported as 4.65 (MTT).
With `COc1ccc(-c2cc(-c3cc(OC)ccc3OC)c3c(=O)n(C)c(=O)n(C)c3n2)cc1` the pIC50 was 4.70 (MTT; 48 h).
For `COc1cc2c3c(n(CCCN4CCOCC4)c(=O)c2cc1OC)-c1nc2c(cc1C3=O)OCO2`, the pIC50 was 6.03 (72 h).
